# 697 NFkB inh: lowers PMA/ionomycin-induced NF-kB signal in 697 B cells; inhibition, % at 4 µM; 0.33% of 330,000 active; 697 B-cell NF-kB luciferase reporter, 16 h; AID 435022; in the data active = inhibition above about 35%
# UPR CHOP act: apoptotic UPR (CHOP) activation. AID 449763. activation, % at 10 µM. CHO-CHOP luciferase reporter, luminescence; percent of tunicamycin response over DMSO baseline. 0.34% of 330,000 active;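 active = at 10 µM dose, activation of 40% or more, normalized to positive control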;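 also: 100% = tunicamycin at 10 µg/mL and 0% = DMSO alone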
#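 measured by = luciferase luminescence | assay system = CHO-CHOP cells, stable luciferase reporter of PERK-eIF2a-CHOP signalling | amount = 500 reporter cells seeded per well | timing = 6 h compound exposure at 37 °C after overnight seeding | controls = positive tunicamycin 10 µg/mL, negative DMSO alone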
# Jurkat NFkB inh: inhibitors of the PMA/ionomycin-induced NF-kB reporter in Jurkat cells; PMA/ionomycin-induced NF-kB luciferase reporter, luminescence; AID 435003; 0.53% of 330,000 active; inhibition, % at 4 µM; in the data active = inhibition above about 50%
# UPR XBP1 act: activators of adaptive arm of unfolded protein response (XBP1) | 0.33% of 330,000 active | activation, % at 20 µM | CHO-XBP1 luciferase reporter, IRE1-XBP1 UPR activation, luminescence; percent of tunicamycin response, DMSO as zero;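 active = versus positive control, 20 µM dose yields 30% or more activation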;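 also: 100% = tunicamycin at 10 µg/mL and 0% = DMSO only wells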
#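 Assay system: IRE1-XBP1 luciferase reporter CHO line. Input: 1000 cells/well. Buffer or medium: F12 with 10% serum. Doses: 20 µM, 1% DMSO. Times: overnight seeding at 37 °C, 6 h compound treatment at 37 °C. Technique: Steady-Glo luciferase glow luminescence, 10 min after reagent addition.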
# CHOP inh: blocks CHOP induction under ER stress | CHO-K1 CHOP-promoter luciferase, tunicamycin-induced, 15-18 h | 3.8% of 220,000 active | inhibition, % at 10 µM;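 active = compounds that reduced the stress-induced luciferase reporter signal by more than about 70% of percent inhibition, limit read from the data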;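 also: 0% = tunicamycin plus vehicle and 100% = wells without tunicamycin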
# Numbers without * were called inactive; . = no result shown. This is one part of a sample in which hits are shown more often than they occur.
SMILES,697 NFkB inh,UPR CHOP act,Jurkat NFkB inh,UPR XBP1 act,CHOP inh
CCOC(=O)c1cc(CC)sc1NC(=O)CC1Sc2ccc(C(F)(F)F)cc2NC1=O (centres undefined),1,1,-11,-1,82*
COc1cc(-c2noc(CCC(N)=O)n2)cc(OC)c1OC,-1,-1,-24,-3,13
COc1cc(NC(=O)c2cccs2)c(C(=O)OCC(=O)NCc2ccccc2)cc1OC,-3,-1,-5,4,87*
Cc1c(CCC(C)C)c(=O)n2c([nH]c3ccccc32)c1C#N,-16,0,13,2,96*
COc1ccc(S(=O)(=O)N2CCCC2CNC(=O)C(=O)NCc2ccco2)cc1 (centres undefined),15,0,13,-2,.
CCOC(=O)C1=C(Cn2cnc3ccccc32)NC(=O)NC1c1cc(C)ccc1C (centres undefined),10,-5,7,-5,89*
CCc1c(C)nc2cc(-c3cc(OC)cc(OC)c3)nn2c1N1CCCC1,-15,0,-3,7,92*
COc1ccccc1CNC(=O)CSC(=S)N1CCCC1,18,1,13,3,.
O=C(c1cccc(F)c1)N1CCN(C(=O)C(c2ccccc2)c2ccccc2)CC1,2,2,1,-5,.
NC1=NC[C@H](CC2CCCCC2)N1CCc1cc(C(F)(F)F)cc(C(F)(F)F)c1,4,0,5,2,94*
CC(=Nc1cccc(O)c1)c1sc2ccccc2c1O,-185,2,-121,1,62
Cc1cccc(NC(=O)Nc2nnc(N3CCCCC3C)s2)c1C (centres undefined),-6,5,-16,5,80*
O=C(NC1CCCCC1)C(c1ccc(F)cc1)N(Cc1cccs1)C(=O)CN1C(=O)c2ccccc2S1(=O)=O (centres undefined),-9,6,-3,11,91*
Cn1c(=O)[nH]c(=O)c2c1nc(CN1CCN(c3cccc(Cl)c3)CC1)n2CCc1ccccc1,-10,1,-9,2,82*
CCN1CCN(Cc2ccc(NC(=O)c3cc(NC(=O)c4nccnc4N)cc(OC)c3)cc2C(F)(F)F)CC1,-24,0,-18,3,21
COc1ccc(NC(=O)CSc2ncccc2C(=O)OC(C)C)cc1OC,0,3,22,1,71*
O=S(=O)(c1ccc(F)cc1)N(CCO)CC(O)Cn1c2ccccc2c2ccccc21 (centres undefined),-24,0,-3,5,73*
CCOC(=O)N1CCN(c2ncnc3c2[nH]c2ccc(F)cc23)CC1,19,4,26,2,71*
CCN(C(=O)c1ccc2c(Cl)c3c(nc2c1)CCC3)c1ccc(C)c(C)c1,6,-2,10,-2,91*
CCOC(=O)Cn1c2ccccc2c2nc(C)sc21,11,0,-20,-1,16
COc1cccc(C(CC(=O)Nc2cccc3ccccc23)NC(=O)c2ccccc2)c1 (centres undefined),6,2,-2,-1,84*
Oc1ccc(/C=C/c2nc(-c3ccccc3O)n(-c3ccccc3)n2)cc1,18,3,-2,4,90*
CN(Cc1ccccc1)c1nc(-c2ccc([N+](=O)[O-])cc2)nc2ccccc12,-1,-2,-9,-2,30
Cn1c(CCNC(=O)c2ccco2)nc2cc(NC(=O)c3ccccc3Cl)ccc21,-2,3,-4,1,.
Cc1ccc2c(c1)c(C)c(C)n2CC(O)Cn1nnc2ccccc21 (centres undefined),-88,6,-67,1,84*
SMILES,697 NFkB inh,UPR CHOP act,Jurkat NFkB inh,UPR XBP1 act,CHOP inh
CC(C)Cc1cc(C(=O)N2CCCC(CO)(Cc3ccc(F)cc3F)C2)n[nH]1 (centres undefined),9,1,-13,-6,.
O=C(O)COc1ccccc1/C=N/NC(=O)CN1CCN(Cc2ccc(Cl)cc2)CC1,-17,0,-1,-1,4
CCc1cc2cc3c(cc2nc1SCC(=O)Nc1cc(C)on1)OCO3,3,10,-7,15,95*
CCC(C)n1cnc2c(c1=O)c1nc3ccccc3nc1n2-c1ccc2c(c1)OCCO2 (centres undefined),-6,-1,8,-2,83*
O=C(NCc1ccccc1)c1cccc(NC(=O)c2ccco2)c1,20,-1,17,2,18
O=C(CNC(=S)N(Cc1ccccc1)Cc1ccccc1F)NCc1ccc(Cl)cc1,.,.,.,.,78*
O=[N+]([O-])c1ccc(N2CCN(Cc3cccc([N+](=O)[O-])c3)CC2)cc1,-7,0,42,-5,.
COc1ccc(C2C(C#N)=C(N)Oc3cc(O)ccc32)cc1Cl (centres undefined),-8,0,-4,-1,.
CC(C)Cn1cc(C(=O)NCc2cccs2)c2c3ccccc3n(C)c2c1=O,9,-1,-3,-3,94*

# Screening results (PubChem BioAssay)
